Data reported in article PMC3962784 (Journal of medicinal chemistry, 2013).

Legend:
[1] = biological target: T1, full length Cal1 (full length porcine calpain) (Sus scrofa, UniProt P35750); assay: Calpain inhibition kinetics, Suc-LLVY-AMC progress curves; type: biochemical; settings: for Calpain1 ki: inhibition rate constant; for Calpain1 ki / Calpain1 ki/Ki: full length Cal1; for Calpain1 ki/Ki: mean ± S.D. of triplicate; for 10^2 × ki/Ki Cal1 / ki/Ki papain: selectivity ratio Cal1 over papain; for Calpain1 rel (ki/Ki calculated relative to E-64): E-64 = 1; for Relative selectivity for inhibition of Cal1 over papain (in words): assessed using ki/Ki
T1 sequence (P35750 1-714): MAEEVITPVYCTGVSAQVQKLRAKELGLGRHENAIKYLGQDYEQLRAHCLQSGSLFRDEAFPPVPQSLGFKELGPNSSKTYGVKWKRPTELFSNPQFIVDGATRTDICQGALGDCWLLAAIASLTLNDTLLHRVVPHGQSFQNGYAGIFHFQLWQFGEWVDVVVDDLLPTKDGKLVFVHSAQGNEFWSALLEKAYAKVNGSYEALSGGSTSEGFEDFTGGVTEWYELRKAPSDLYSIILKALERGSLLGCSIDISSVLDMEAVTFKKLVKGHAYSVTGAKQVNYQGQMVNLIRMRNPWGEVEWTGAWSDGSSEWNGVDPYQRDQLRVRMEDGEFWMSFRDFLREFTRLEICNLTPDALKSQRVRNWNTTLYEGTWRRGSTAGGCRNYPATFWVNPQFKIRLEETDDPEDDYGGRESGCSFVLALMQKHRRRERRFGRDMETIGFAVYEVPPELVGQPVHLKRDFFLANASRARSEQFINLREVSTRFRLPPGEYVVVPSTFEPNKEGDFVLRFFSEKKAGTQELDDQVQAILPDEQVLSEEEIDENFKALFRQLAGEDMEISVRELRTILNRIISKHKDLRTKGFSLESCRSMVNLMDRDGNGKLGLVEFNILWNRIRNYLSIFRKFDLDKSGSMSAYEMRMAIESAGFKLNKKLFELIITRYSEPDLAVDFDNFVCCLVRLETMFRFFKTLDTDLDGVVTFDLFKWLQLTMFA
T1 sequence (P04574 1-266 partner): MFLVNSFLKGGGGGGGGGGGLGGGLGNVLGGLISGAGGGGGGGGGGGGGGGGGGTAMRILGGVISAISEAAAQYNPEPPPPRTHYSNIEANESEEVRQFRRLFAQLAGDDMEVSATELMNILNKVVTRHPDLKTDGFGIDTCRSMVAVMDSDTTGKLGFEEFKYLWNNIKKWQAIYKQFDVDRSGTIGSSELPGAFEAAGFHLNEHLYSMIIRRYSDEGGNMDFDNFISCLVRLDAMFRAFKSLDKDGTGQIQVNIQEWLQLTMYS

papain = biological target: T2, papain (Carica papaya, UniProt P00784); assay: Papain inhibition kinetics, Suc-LLVY-AMC progress curves; type: biochemical; settings: for Papain ki: inhibition rate constant; for Papain ki/Ki: mean ± S.D. of triplicate; for Papain rel (ki/Ki calculated relative to E-64): E-64 = 1
T2 sequence (P00784 134-345): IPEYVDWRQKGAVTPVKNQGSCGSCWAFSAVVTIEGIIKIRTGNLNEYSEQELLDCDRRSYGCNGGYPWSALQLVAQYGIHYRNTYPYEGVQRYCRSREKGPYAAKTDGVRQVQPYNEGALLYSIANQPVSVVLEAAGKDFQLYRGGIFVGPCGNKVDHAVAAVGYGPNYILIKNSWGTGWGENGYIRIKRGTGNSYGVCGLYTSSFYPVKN
Summary of the method: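 Papain (236 pM) in 100 mM NaCl, 50 mM HEPES pH 7.6, 1 mM TCEP with 30 µM Suc-LLVY-AMC and inhibitor at 0.5–50 µM, 30 °C. Organic solvent (acetonitrile/DMSO 1:1) stayed below 2%. AMC release was followed over time at Ex/Em 346/444 nm. Constants came from varied enzyme and inhibitor concentrations, and selectivity from ki/Ki with E-64 as 1.0. Triplicates.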

[2] = biological target: recombinant rat Cal1cat (Cal1 catalytic domain) active site Cys (Rattus norvegicus, UniProt P97571); assay: LC-MS/MS examination of inhibitor modified Cal1cat active site; type: binding; settings: co-incubation of Cal1cat (1 μM) with E-64 and 22a, both 5 μM
Summary of the method: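 Recombinant rat Cal1cat from E. coli (1 μM), activated with CaCl2 (10 mM), co-incubated 20 min with both inhibitors at 5 μM each. Quenched with EDTA, run on SDS-PAGE; band excised, alkylated in-gel with IAA (100 mM, 60 min), trypsin-digested. Ion-trap LC-MS/MS, reverse-phase column, ACN/water with 0.1% formic acid. Semiquantitative EIC of modified peptides against non-active-site IAA-capped peptide internal standard.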

Sequence of recombinant rat Cal1cat (Cal1 catalytic domain) active site Cys (P97571 55-354 limits assumed): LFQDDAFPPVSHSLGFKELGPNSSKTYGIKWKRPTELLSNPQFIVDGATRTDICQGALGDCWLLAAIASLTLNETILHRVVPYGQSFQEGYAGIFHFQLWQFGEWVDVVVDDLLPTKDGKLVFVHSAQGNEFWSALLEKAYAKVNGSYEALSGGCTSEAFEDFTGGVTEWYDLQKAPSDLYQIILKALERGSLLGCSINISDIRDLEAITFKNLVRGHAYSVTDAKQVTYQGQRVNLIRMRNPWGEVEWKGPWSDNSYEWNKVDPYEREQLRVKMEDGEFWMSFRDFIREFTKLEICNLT

Row | Compound | Calpain1 ki [1] [s⁻¹] | Papain ki (papain) [s⁻¹] | Competitive modification of Cal1cat active site [2] | Calpain1 ki/Ki [1] [×l0^−4 s^−1M^−1] | 10^2 × ki/Ki Cal1 / ki/Ki papain [1] | Papain ki/Ki (papain) [×l0^−4s^−1M^−1] | Calpain1 rel (ki/Ki calculated relative to E-64) [1] | Relative selectivity for inhibition of Cal1 over papain (in words) [1] | Papain rel (ki/Ki calculated relative to E-64) (papain)
1 | CC(C)C[C@H](NC(=O)[C@H]1O[C@@H]1C(=O)O)C(=O)Nc1nc(-c2ccc(F)cc2)cs1 [22a, (2S,3S)-3-((S)-1-(4-(4-fluorophenyl)thiazol-2-ylamino)-4-methyl-1-oxopentan-2-ylcarbamoyl)oxirane-2-carboxylic acid] | 0.16 | 17.1 | relatively greater modification by 22a | – | – | – | – | – | –
2 | CC(C)C[C@H](NC(=O)[C@H]1O[C@@H]1C(=O)O)C(=O)NCCCCN=C(N)N [E-64, L-trans-epoxysuccinyl-leucylamido(4-guanidino)butane, reference compound] | 0.12 | 28.6 | – | 3.02±0.15 | 0.54 | 563 ± 52 | – | – | –
3 | O=C(Nc1nc(-c2ccc(F)cc2)cs1)[C@H](Cc1cscn1)NC(=O)[C@H]1O[C@@H]1C(=O)O [compound 31, 3-((S)-1-(4-(4-fluorophenyl)thiazol-2-ylamino)-1-oxo-3-(thiazol-4-yl)propan-2-ylcarbamoyl)oxirane-2-carboxylic acid] | 0.08 | 14.8 | – | 2.96±0.14 | 1.06 | 279 ± 47 | 0.98 | show Cal1 selectivity | 0.50
4 | C#Cc1ccc(-c2csc(NC(=O)[C@H](Cc3cscn3)NC(=O)[C@H]3O[C@@H]3C(=O)O)n2)cc1 [compound 32, (2S,3S)-3-((S)-1-(4-(4-ethynylphenyl)thiazol-2-ylamino)-1-oxo-3-(thiazol-4-yl)propan-2-ylcarbamoyl)oxirane-2-carboxylic acid] | 0.14 | 21.6 | – | 3.89±0.41 | 1.74 | 223 ± 2.4 | 1.3 | show Cal1 selectivity | 0.40
5 | O=C(NCc1cn(-c2ccc(F)cc2)nn1)[C@H](Cc1cscn1)NC(=O)[C@H]1O[C@@H]1C(=O)O [compound 36, (2S,3S)-3-((S)-1-((1-(4-fluorophenyl)-1H-1,2,3-triazol-4-yl)methylamino)-1-oxo-3-(thiazol-4-yl)propan-2-ylcarbamoyl)oxirane-2-carboxylic acid] | 0.10 | 12.7 | – | 3.31±0.32 | 5.0 | 66.2 ±7.4 | 1.1 | show Cal1 selectivity | 0.12
